These results are taken from PubChem BioAssay.

A short description of assay [1]: S. cerevisiae growth inhibition in permissive medium (OD615), pilot counter-assay for S. cerevisiae lifespan shortening project, permissive growth control (AID 705;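 active = growth inhibition above 25% in both replicates, a cutoff set 3 SD above the mean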). As to conditions: OD615, 24 h, at 10 µM, hits give high values. The method, boiled down: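 System: Engineered DeaD yeast | Buffer or medium: SC raffinose/galactose permissive medium | Doses: 10 µM single dose, 0.25% DMSO | Times: 24 h exposure, 30 °C | Measured by: OD615 turbidity read | Read-out: Yeast growth inhibition indicated by reduced 24 h OD615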

A short description of assay [2]: S. cerevisiae growth inhibition in restrictive medium, OD615, pilot screen, restrictive growth control, yeast lifespan reduction project (AID 706;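 active = growth inhibition above a set limit, 3 SD over mean compound inhibition, in both replicates, cut at about 43% in these data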;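 note: modified DeaD lifespan yeast strain shifted to restrictive glucose medium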). The settings on record: OD615, 48 h, at 10 µM, hits give high values. The method, boiled down:
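Assay system: engineered S. cerevisiae DeaD strain; Buffer or medium: CSMM-D glucose medium; Dosing: 10 µM compound, 0.25% DMSO; Times: cell pre-growth 4 h, compound exposure 48 h, 30 °C; Detection: absorbance (optical density) measured at 615 nm.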

Assay [3] can be described thus: doxorubicin toxicity protection in MRP-1 cells – H69AR cells, CellTiter-Glo, duplicate, MRP-1 activator project, pilot screen (AID 807;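 active = viability increase at or above a cutoff of the median across tested compounds plus 3 SD, cut at about 8.5% in these data, passing the limit was not always enough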;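 note: compound pretreatment 18-22 h then 72 h combined with doxorubicin; 0% = doxorubicin alone and 100% = vehicle without doxorubicin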). As to conditions: H69AR viability with doxorubicin, CellTiter-Glo luminescence; at 10 µM; hits give high values.
Assay [4] is described as follows: viability of HCT116 without oncogenic beta-catenin – human colon tumor cells, pilot screen (AID 823;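 active = cell viability at or below a set limit in both duplicate runs, the limit being the all-compound median minus 4 SD, cut at about 23% in these data, passing the limit was not always enough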;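 note: 0% = wells killed by 20 µM Hyamine and 100% = untreated DMSO cell wells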). The settings on record: HCT116 beta-catenin knockout viability, CellTiter-Glo, 60 h; at 10 µM; hits give low values. A general note: In ATP-based viability assays light output follows the ATP content of the culture.
The nature of assay [5]: viability of PTEN-null HCT116 cells – cell-based, HCT116 clonal line, CellTiter-Glo, pilot screen (AID 824;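 active = viability at or below 27.92% in each of two runs, the all-compound median minus 4 SD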;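 note: 0% = 20 µM Hyamine control and 100% = vehicle cell control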). The settings on record: HCT116 PTEN-deleted viability, 60 h, at 10 µM, hits give low values.
The nature of assay [6]: RAM pathway blockade in budding yeast – dse1pr::URA3 reporter, 5-FOA selection, pilot screen (AID 869).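 Note: 0% = DMSO wells with no growth and 100% = 10 µM 1-NA-PP1 with full growth; RAM network block rescues cells from 5-FOA so hits raise OD615 growth.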 As to conditions: S. cerevisiae dse1pr::URA3 5-FOA growth, OD615, 2 d; at 10 µM; hits give high values; strain carries analog-sensitive mutant Cbk1 kinase.
A short description of assay [7]: RAM signaling pathway blockade in yeast – S. cerevisiae, Pdr1DBD-CYC8 efflux-inhibited sensitized strain, primary screen (AID 1298;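 active = RAM network inhibition above 8.4% in each of two replicates, 3 SD over the compound average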;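 note: 0% = DMSO untreated cells without growth and 100% = 10 µM 1-NA-PP1 full growth; higher means more yeast growth rescued from 5-FOA killing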). The settings on record: S. cerevisiae cbk1-as DSE1-URA3 strain, 5-FOA growth OD615, 2 d; at 50 µM; hits give high values.

Values without a mark were called inactive. Results filed as inconclusive are left out. Activity calls are given as the source filed them.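 Rule for the calls, unless noted: active = inhibition over a set limit, the all-compound mean plus 3 SD, in both replicate runs; inconclusive = over that limit in just one replicate run; inactive = at or under that limit in both runs.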

The viability is a read-out of living cells in per cent, often relative to untreated cells. In general, inhibition refers to the change of the read-out against control, counted positive when it falls.

On to `CCS(=O)(=O)NCCc1csc(-c2cccnc2)n1`, for which the growth inhibition in assay [1] is -1.29%; in assay [2], -6.54%. The viability increase in assay [3] was -0.37%. Besides, the viability in assay [4] and in assay [5] was 102% each time. The inhibition in assay [6] was 2.48%. Moreover, in assay [7], the RAM network inhibition was 6.14%.
With `Cc1c(NC(=O)c2ccco2)cccc1-c1nc2cccnc2s1`, the growth inhibition in assay [1] was 1.62%; in assay [2], -4.21%. The viability increase in assay [3] was -4.21%. In addition, the viability is 97.4% in assay [4] and 95.5% in assay [5]. Besides, the inhibition in assay [6] was 2.2%. Moreover, the RAM network inhibition in assay [7] is 5.74%.
As to `COc1cc(OC)cc(-c2cc3nc(C)c(CCC(=O)O)c(C)n3n2)c1`, the growth inhibition was 0.5% in assay [1] and -1.06% in assay [2]. Moreover, the viability increase in assay [3] was -2.31%. Further, the viability in assay [4] and in assay [5] was 96.6% throughout. Also, the inhibition in assay [6] was 0.805%. For the same molecule, the RAM network inhibition in assay [7] was 1.56%.
As to `Cc1cc(Nc2ccc(F)cc2F)n2nc(C)nc2n1`, the growth inhibition in assay [1] was -20.2%; in assay [2], -3.57%. Further, the viability increase in assay [3] is -1.98%. The viability in assay [4] is 104%; in assay [5], 98.5%. Also, the inhibition in assay [6] was 0.33%. In addition, the RAM network inhibition in assay [7] is 2.94%.
Take `Cc1cc(C)n(CC(O)Cn2c3ccccc3c3ccccc32)c(=O)n1` (stereo unspecified): the growth inhibition is -7.41% in assay [1] and -12.9% in assay [2]. Moreover, the viability increase in assay [3] is -2.44%. For the same molecule, the results for the viability in assay [4] and in assay [5] were 90% and 91.5%, respectively. The inhibition in assay [6] was 1.3%. Further, the RAM network inhibition in assay [7] was 5.3%.
Consider `CC1Cc2ccccc2N1C(=O)c1ccc2snnc2c1` (stereo unspecified), for which the growth inhibition in assay [1] is -1.7%; in assay [2], -9.59%. Also, in assay [3], the viability increase is -3.96%. For the same molecule, the viability in assay [4] is 95%; in assay [5] it was 96.8%. Besides, the inhibition in assay [6] was 0.79%. The RAM network inhibition in assay [7] is 6.74%.
On to `COc1ccc(C/C(N)=N/n2cnnc2)cc1`, for which the growth inhibition in assay [1] is 2.64%; in assay [2], -3.72%. Also, the viability increase in assay [3] was 0.39%. Also, the results for the viability in assay [4] and in assay [5] were 100% and 106%, respectively. The inhibition in assay [6] is 0.64%. Moreover, the RAM network inhibition in assay [7] is 3.02%.
As for `O=C(c1ccco1)N1CCN(S(=O)(=O)c2cccc3nsnc23)CC1`, the results for the growth inhibition in assay [1] and in assay [2] were -10.9% and -21.4%, respectively. For the same molecule, the viability increase in assay [3] was -0.16%. Besides, the viability in assay [4] is 99%; in assay [5] it was 99.7%. Also, the inhibition in assay [6] is 0.6%. In addition, in assay [7], the RAM network inhibition was 5.06%.
For `COc1ccc(S(=O)(=O)N(C)c2c(C)n(C)n(-c3ccccc3)c2=O)cc1OC`, the growth inhibition in assay [1] was -5.13%; in assay [2], 0.325%. The viability increase in assay [3] was -1.65%. For the same molecule, the viability is 95.5% in assay [4] and 102% in assay [5]. Besides, in assay [6], the inhibition was 0.535%. Further, the RAM network inhibition in assay [7] is 3.38%.
Consider `CCc1ccc(NC(=O)CSc2nnc(Cn3c(=O)sc4ccccc43)n2C)cc1`, for which the figures for the growth inhibition in assay [1] and in assay [2] were -4.66% and -25.2%, respectively. In addition, the viability increase in assay [3] is -1.98%. Besides, the viability in assay [4] was 104%; in assay [5], 97.6%. In assay [6], the inhibition is 2.96%. Besides, in assay [7], the RAM network inhibition is 8.29%.
As for `CC1=CS/C(=C(/C#N)C(=O)N2CCOCC2)N1c1ccccc1`, the growth inhibition in assay [1] was -2.33%; in assay [2], 1.7%. Further, the viability increase in assay [3] was -1.17%. Further, the viability in assay [4] was 94.2%; in assay [5], 94.7%. Moreover, the inhibition in assay [6] was 0.255%. For the same molecule, in assay [7], the RAM network inhibition is 0.92%.
Consider `Cc1ccc(O)c(C(=O)CC(=O)c2cccc(F)c2)c1`, for which the growth inhibition in assay [1] was 35.8% (active); in assay [2], 50% (active). In assay [3], the viability increase was -7.04%. The values for the viability in assay [4] and in assay [5] were 40.6% and 47.4%, respectively. Besides, in assay [6], the inhibition was -0.695%. Besides, in assay [7], the RAM network inhibition is -1.45%.
In the case of `CN(Cc1ccco1)C(=O)C(Cc1ccccc1)NS(=O)(=O)c1ccc2c(c1)CCC(=O)N2` (stereo unspecified), the growth inhibition is -11.9% in assay [1] and -12.3% in assay [2]. Besides, in assay [3], the viability increase was -4.4%. The viability was 94.9% in assay [4] and 84.4% in assay [5]. Further, in assay [6], the inhibition was 2.2%. For the same molecule, the RAM network inhibition in assay [7] is 3.45%.
`COc1ccc(N=C(N(C)C)P(=O)(N(C)C)N(C)C)cc1`: the growth inhibition is -5.46% in assay [1] and 0.105% in assay [2]. Moreover, the viability increase in assay [3] is -1.44%. For the same molecule, the results for the viability in assay [4] and in assay [5] were 103% and 98.4%, respectively. Besides, in assay [6], the inhibition was 0.22%. Moreover, the RAM network inhibition in assay [7] is 6.63%.
Turning to `CC(CCc1ccco1)NC(=O)Cn1nc(Cc2ccncc2)c2ccccc2c1=O` (stereo unspecified), the values for the growth inhibition in assay [1] and in assay [2] were -0.065% and 3.82%, respectively. Moreover, the viability increase in assay [3] is -4.14%. In addition, the figures for the viability in assay [4] and in assay [5] were 89.4% and 92.7%, respectively. For the same molecule, the inhibition in assay [6] is 2.26%. The RAM network inhibition in assay [7] was 1.95%.
`O=C1c2ccccc2NC(c2ccccc2)N1c1ccc(O)cc1` (stereo unspecified): the growth inhibition was -0.23% in assay [1] and 1.65% in assay [2]. Besides, the viability increase in assay [3] was -3.15%. The viability in assay [4] is 87.1%; in assay [5], 90.8%. Further, the inhibition in assay [6] was 1.19%. In assay [7], the RAM network inhibition is 1.89%.
For the molecule `Cc1nc2sc(C(c3ccco3)N3CCN(c4ccccc4)CC3)c(O)n2n1` (stereo unspecified), the growth inhibition in assay [1] was -2.19%; in assay [2] it was -0.705%. Further, the viability increase in assay [3] was 3.13%. In addition, the values for the viability in assay [4] and in assay [5] were 97.3% and 101%, respectively. The inhibition in assay [6] is 1.73%. Moreover, the RAM network inhibition in assay [7] was 3%.
For `CCOc1ccc(CC(=O)NCc2cn3c(C)csc3n2)cc1`, the growth inhibition is -5.88% in assay [1] and 12.6% in assay [2]. For the same molecule, the viability increase in assay [3] was -0.15%. Also, the viability in assay [4] was 97.4%; in assay [5], 102%. Also, the inhibition in assay [6] was 1.14%. Also, the RAM network inhibition in assay [7] was 6.38%.
